{
  "source": "paper PMC12169410",
  "about": "(Epilepsia, 2025)",
  "type_in_all_cases": "in vivo",
  "key": {"[1]": {"test_system": "CF‐1 mice, 6 Hz psychomotor seizure", "assay": "Mouse 6 Hz seizure test", "settings": "1 mg/kg i.p., 0.25 h pretreatment"}, "[2]": {"test_system": "Genetic Absence Epilepsy Rat from Strasbourg (GAERS)", "assay": "GAERS model, spontaneous spike-and-wave discharges", "settings": "3 mg/kg oral; discharges increased progressively afterwards", "outline": "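Adult male GAERS rats (4–8 months) had frontal and parietal cortical EEG recorded while freely moving. […] SWDs were counted over a 20-min baseline (−25 to −5 min) and in 20-min epochs from 10 to 130 min post-dose. Analysis: mixed-model repeated-measures ANOVA with Dunnett vs vehicle; ED50 from a variable-slope curve fit of overall rate as % baseline.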"}, "CF‐1 mice": {"test_system": "CF‐1 mice", "assay": "Mouse fixed-speed rotarod test of minimal motor impairment", "settings": "1 mg/kg i.p.", "outline": "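Mice were tested on a fixed-speed rotarod at 6 rpm immediately before 6 Hz stimulation at 32 or 44 mA. A mouse falling off 3 times within 1 min was scored impaired. The experimenter was blinded to treatment.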"}, "[3]": {"test_system": "amygdala kindled Wistar rats", "assay": "Amygdala kindled rat seizure model", "settings": "16 mg/kg orally, 60 min prior to stimulation", "outline": "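Male Wistar rats had electrodes implanted under isoflurane with carprofen (5 mg/kg s.c.). Each treatment ran over 2 days with a 2-day washout. Day 1: oral vehicle (0.5% methylcellulose), then stimulation 60 or 120 min later. […] Seizures were scored on the Racine scale (0–5), and amygdala and cortical EEG afterdischarge duration was analysed off-line. Statistics: Wilcoxon test (severity) and paired t test (afterdischarge) vs baseline.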"}},
  "note": "Where “and” joins values, the source holds several entries; their conditions need not be identical. Equal values may be shown once.",
  "data": [
    {"compound": "CN1C(=O)CN=C(c2ccccc2)c2cc(Cl)ccc21", "note": "[Diazepam]", "values": [
      {"measurement": "Seizure protection 32 mA (mice protected/tested)", "setting": "[1]; 32 mA", "value": "10/10"},
      {"measurement": "Seizure protection 44 mA (mice protected/tested)", "setting": "[1]; 44 mA", "value": "3 of 10 and 3/10"},
      {"measurement": "Effect on SWDs in the first epoch (10–30 min)", "setting": "[2]", "value": "rapid and almost complete elimination of SWDs"},
      {"measurement": "Rotarod impairment (mice impaired/tested), 32 mA group", "setting": "CF‐1 mice; immediately prior to 6 Hz 32 mA stimulation", "value": "0/10"},
      {"measurement": "Rotarod impairment (mice impaired/tested), 44 mA group", "setting": "CF‐1 mice; immediately prior to 6 Hz 44 mA stimulation", "value": "0/10"},
      {"measurement": "Change in mean afterdischarge duration in the amygdala vs baseline", "setting": "[3]", "value": "−69", "unit": "%"},
      {"measurement": "Change in mean afterdischarge duration in the cortex vs baseline", "setting": "[3]", "value": "−75", "unit": "%"},
      {"measurement": "Change in mean seizure severity score (Racine scale) vs baseline", "setting": "[3]", "value": "−3.7"}
    ]}
  ]
}
